{"source": "ChEMBL document CHEMBL1147931", "about": "“3-(3,4,5-Trimethoxyphenyl)-1-oxo-2-propene: a novel pharmacophore displaying potent multidrug resistance reversal and selective cytotoxicity” (Bioorg Med Chem, 2007)", "key": {"HSC-2 [1]": {"tested_on": "HSC-2", "assay": "Cytotoxicity against HSC2 cells", "type": "functional", "conditions": "Homo sapiens", "in_short": "(§1)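 Adherent cells pre-cultured 24 h in DMEM with 10% […] FBS, humidified 5% CO2, then exposed to a range of compound concentrations. Cells washed once with PBS, incubated 4 h in fresh medium with MTT, lysed in DMSO, viable cells read at 540 nm. CC50 from dose-response curves, average of two independent determinations.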"}, "HSC-3": {"tested_on": "HSC-3", "assay": "Cytotoxicity against HSC3 cells", "type": "functional", "conditions": "Homo sapiens", "in_short": "as §1"}, "HSC-4": {"tested_on": "HSC-4", "assay": "Cytotoxicity against HSC4 cells", "type": "functional", "conditions": "Homo sapiens", "in_short": "as §1"}, "HL-60 [2]": {"tested_on": "HL-60", "assay": "Cytotoxicity against human HL60 cells", "type": "functional", "in_short": "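HL-60 cells grown in RPMI1640 plus 10% FBS in humidified 5% CO2, exposed to a range of compound concentrations. Viable cells counted by trypan blue exclusion. CC50 from dose-response curves, average of two independent determinations.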"}, "[3]": {"assay": "Cytotoxicity against HGF cells", "type": "cell-based", "conditions": "human", "in_short": "as §1"}, "[4]": {"assay": "Cytotoxicity against HPLF cells", "type": "cell-based", "conditions": "human", "in_short": "as §1"}, "[5]": {"assay": "Cytotoxicity against HPC cells", "type": "cell-based", "conditions": "human", "in_short": "as §1"}, "HL-60 [6]": {"tested_on": "HL-60", "assay": "Effect on apoptosis in human HL60 cells assessed as increase in caspase 9 activation above 8 uM after 4 hrs", "type": "functional, cell-based"}, "HL-60 [7]": {"tested_on": "HL-60", "assay": "Effect on apoptosis in human HL60 cells assessed as increase in caspase 8 activation above 8 uM after 4 hrs", "type": "functional, cell-based"}, "HL-60 [8]": {"tested_on": "HL-60", "assay": "Effect on apoptosis in human HL60 cells assessed as increase in caspase 3 activation above 8 uM after 4 hrs", "type": "functional, cell-based"}, "HSC-2 [9]": {"tested_on": "HSC-2", "assay": "Effect on apoptosis in HSC2 cells assessed as increase in caspase 3 activation at 8 uM after 4 hrs", "type": "functional, cell-based", "conditions": "Homo sapiens", "in_short": "(§2)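 HSC-2 cells (2×10^6) grown in DMEM with 10% FBS in humidified 5% CO2, incubated 4 h with 4, 8, 16 or 32 µM compound; actinomycin D 1 µg/mL as positive control. Lysate (200 µg protein) incubated 2 h at 37 °C with DEVD-pNA (caspase-3), IETD-pNA (caspase-8) or LEHD-pNA (caspase-9); released pNA read at 405 nm. Mean of 2–3 experiments.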"}, "HSC-2 [10]": {"tested_on": "HSC-2", "assay": "Effect on apoptosis in HSC2 cells assessed as increase in caspase 9 activation at 32 uM after 4 hrs", "type": "functional, cell-based", "conditions": "Homo sapiens", "in_short": "as §2"}, "HL-60 [11]": {"tested_on": "HL-60", "assay": "Effect on apoptosis in human HL60 cells assessed as increase in caspase 3 activation at 4 uM after 4 hrs", "type": "functional, cell-based"}, "HSC-2 [12]": {"tested_on": "HSC-2", "assay": "Effect on apoptosis in HSC2 cells assessed as increase in caspase 3 activation at 32 uM after 4 hrs", "type": "functional, cell-based", "conditions": "Homo sapiens", "in_short": "as §2"}, "HSC-2 [13]": {"tested_on": "HSC-2", "assay": "Effect on apoptosis in HSC2 cells assessed as increase in caspase 8 activation at 32 uM after 4 hrs", "type": "functional, cell-based", "conditions": "Homo sapiens", "in_short": "as §2"}}, "note": "The source made the active and inactive calls. The rule behind the calls is not given here.", "data": [{"molecule": "COc1cc(/C=C2\\CC/C(=C\\c3cc(OC)c(OC)c(OC)c3)C2=O)cc(OC)c1OC", "values": [{"measurement": "CC50", "setting": "HSC-2 [1]", "result": 19, "unit": "µM"}, {"measurement": "CC50", "setting": "HSC-3", "result": 89, "unit": "µM"}, {"measurement": "CC50", "setting": "HSC-4", "result": 58, "unit": "µM"}, {"measurement": "CC50", "setting": "HL-60 [2]", "result": 21, "unit": "µM"}, {"measurement": "CC50", "setting": "[3]", "result": 240, "unit": "µM"}, {"measurement": "CC50", "setting": "[4]", "result": 281, "unit": "µM"}, {"measurement": "CC50", "setting": "[5]", "result": 247, "unit": "µM"}]}, {"molecule": "COc1cc(/C=C/C(=O)/C=C/c2ccc([N+](=O)[O-])cc2)cc(OC)c1OC", "values": [{"measurement": "CC50", "setting": "HSC-2 [1]", "result": "< 3.1", "unit": "µM"}, {"measurement": "CC50", "setting": "HSC-3", "result": 5.7, "unit": "µM"}, {"measurement": "CC50", "setting": "HSC-4", "result": 3.8, "unit": "µM"}, {"measurement": "CC50", "setting": "HL-60 [2]", "result": 6.4, "unit": "µM"}, {"measurement": "CC50", "setting": "[3]", "result": 16, "unit": "µM"}, {"measurement": "CC50", "setting": "[4]", "result": 106, "unit": "µM"}, {"measurement": "CC50", "setting": "[5]", "result": 94, "unit": "µM"}, {"measurement": "Activity", "setting": "HL-60 [6]", "result": "Active"}, {"measurement": "Activity", "setting": "HL-60 [7]", "result": "Active"}, {"measurement": "Activity", "setting": "HL-60 [8]", "result": "Active"}, {"measurement": "Activity", "setting": "HSC-2 [9]", "result": "Active"}, {"measurement": "Activity", "setting": "HSC-2 [10]", "result": "Active"}]}, {"molecule": "COc1cc(/C=C2\\CCCCCC2=O)cc(OC)c1OC", "values": [{"measurement": "CC50", "setting": "HSC-2 [1]", "result": 214, "unit": "µM"}, {"measurement": "CC50", "setting": "HSC-3", "result": 200, "unit": "µM"}, {"measurement": "CC50", "setting": "HSC-4", "result": 269, "unit": "µM"}, {"measurement": "CC50", "setting": "HL-60 [2]", "result": 31, "unit": "µM"}, {"measurement": "CC50", "setting": "[3]", "result": 262, "unit": "µM"}, {"measurement": "CC50", "setting": "[4]", "result": 291, "unit": "µM"}, {"measurement": "CC50", "setting": "[5]", "result": 277, "unit": "µM"}]}, {"molecule": "COc1ccc(/C=C/C(=O)/C=C/c2ccc([N+](=O)[O-])cc2)cc1", "values": [{"measurement": "CC50", "setting": "HSC-2 [1]", "result": 6.3, "unit": "µM"}, {"measurement": "CC50", "setting": "HSC-3", "result": 16, "unit": "µM"}, {"measurement": "CC50", "setting": "HSC-4", "result": 12, "unit": "µM"}, {"measurement": "CC50", "setting": "HL-60 [2]", "result": 25, "unit": "µM"}, {"measurement": "CC50", "setting": "[3]", "result": 81, "unit": "µM"}, {"measurement": "CC50", "setting": "[4]", "result": 193, "unit": "µM"}, {"measurement": "CC50", "setting": "[5]", "result": 141, "unit": "µM"}]}, {"molecule": "N[C@@H](Cc1ccc(N(CCCl)CCCl)cc1)C(=O)O", "note": "[MELPHALAN]", "values": [{"measurement": "CC50", "setting": "HSC-2 [1]", "result": 35, "unit": "µM"}, {"measurement": "CC50", "setting": "HSC-3", "result": 115, "unit": "µM"}, {"measurement": "CC50", "setting": "HSC-4", "result": 81, "unit": "µM"}, {"measurement": "CC50", "setting": "HL-60 [2]", "result": 6, "unit": "µM"}, {"measurement": "CC50", "setting": "[3]", "result": "> 200", "unit": "µM"}, {"measurement": "CC50", "setting": "[4]", "result": "> 200", "unit": "µM"}, {"measurement": "CC50", "setting": "[5]", "result": "> 200", "unit": "µM"}]}, {"molecule": "COc1cc(/C=C2\\CCCC/C(=C\\c3ccc([N+](=O)[O-])cc3)C2=O)cc(OC)c1OC", "values": [{"measurement": "CC50", "setting": "HSC-2 [1]", "result": 116, "unit": "µM"}, {"measurement": "CC50", "setting": "HSC-3", "result": 279, "unit": "µM"}, {"measurement": "CC50", "setting": "HSC-4", "result": 100, "unit": "µM"}, {"measurement": "CC50", "setting": "HL-60 [2]", "result": 266, "unit": "µM"}, {"measurement": "CC50", "setting": "[3]", "result": 256, "unit": "µM"}, {"measurement": "CC50", "setting": "[4]", "result": 370, "unit": "µM"}, {"measurement": "CC50", "setting": "[5]", "result": 198, "unit": "µM"}]}, {"molecule": "COc1cc(/C=C2\\CCC/C(=C\\c3cc(OC)c(OC)c(OC)c3)C2=O)cc(OC)c1OC", "values": [{"measurement": "CC50", "setting": "HSC-2 [1]", "result": 34, "unit": "µM"}, {"measurement": "CC50", "setting": "HSC-3", "result": 62, "unit": "µM"}, {"measurement": "CC50", "setting": "HSC-4", "result": 36, "unit": "µM"}, {"measurement": "CC50", "setting": "HL-60 [2]", "result": 46, "unit": "µM"}, {"measurement": "CC50", "setting": "[3]", "result": 335, "unit": "µM"}, {"measurement": "CC50", "setting": "[4]", "result": 388, "unit": "µM"}, {"measurement": "CC50", "setting": "[5]", "result": 285, "unit": "µM"}]}, {"molecule": "COc1cc(/C=C/C(C)=O)cc(OC)c1OC", "values": [{"measurement": "CC50", "setting": "HSC-2 [1]", "result": 55, "unit": "µM"}, {"measurement": "CC50", "setting": "HSC-3", "result": 72, "unit": "µM"}, {"measurement": "CC50", "setting": "HSC-4", "result": 41, "unit": "µM"}, {"measurement": "CC50", "setting": "HL-60 [2]", "result": 47, "unit": "µM"}, {"measurement": "CC50", "setting": "[3]", "result": 159, "unit": "µM"}, {"measurement": "CC50", "setting": "[4]", "result": 263, "unit": "µM"}, {"measurement": "CC50", "setting": "[5]", "result": 188, "unit": "µM"}]}, {"molecule": "COc1cc(/C=C2\\CCCC/C(=C\\c3cc(OC)c(OC)c(OC)c3)C2=O)cc(OC)c1OC", "values": [{"measurement": "CC50", "setting": "HSC-2 [1]", "result": 113, "unit": "µM"}, {"measurement": "CC50", "setting": "HSC-3", "result": 132, "unit": "µM"}, {"measurement": "CC50", "setting": "HSC-4", "result": 67, "unit": "µM"}, {"measurement": "CC50", "setting": "HL-60 [2]", "result": 46, "unit": "µM"}, {"measurement": "CC50", "setting": "[3]", "result": 229, "unit": "µM"}, {"measurement": "CC50", "setting": "[4]", "result": 250, "unit": "µM"}, {"measurement": "CC50", "setting": "[5]", "result": 276, "unit": "µM"}]}, {"molecule": "COc1ccc(/C=C2\\CCC/C(=C\\c3ccc([N+](=O)[O-])cc3)C2=O)cc1", "values": [{"measurement": "CC50", "setting": "HSC-4", "result": "> 400", "unit": "µM"}]}, {"molecule": "COc1cc(/C=C2\\CCC/C(=C\\c3ccc([N+](=O)[O-])cc3)C2=O)cc(OC)c1OC", "values": [{"measurement": "CC50", "setting": "HSC-4", "result": 1.5, "unit": "µM"}, {"measurement": "Activity", "setting": "HL-60 [11]", "result": "Active"}, {"measurement": "Activity", "setting": "HSC-2 [12]", "result": "Active"}, {"measurement": "Activity", "setting": "HSC-2 [13]", "result": "Active"}, {"measurement": "Activity", "setting": "HSC-2 [10]", "result": "inactive"}]}]}
